We go through ten compounds from ChEMBL document CHEMBL1129783, “Synthesis and modeling studies with monocyclic analogues of mycophenolic acid” (J Med Chem, 1996).

As usually defined, the IC50 is the concentration that inhibits the measured activity by half. A higher IC50 goes with weaker potency. The inhibition is the change of the read-out against control, counted positive when it falls. A higher inhibition goes with strong suppression.

Where only a bound is given, the exact number is not on record here.

Assay [1] relates to L1210. Put plainly: Inhibitory activity of compound against L1210 leukemia cells in tissue culture. The class given is functional, cell-based. Particulars: Mus musculus; call rule not given here. Summed up:
(§1)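 L1210 leukemia cells in tissue culture were exposed for 48 h to compounds dissolved in DMSO, at up to 100 μM (highest concentration tested). Read-out was growth inhibition, reported as IC50 or as percent inhibition at 100 μM.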

Another assay relates to A549. Put plainly: Inhibitory activity of compound against human A549 lung carcinoma cell line. In kind it is functional, cell-based.
For another assay, the system named is A121. Put plainly: Inhibitory activity of compound against human A121 ovarian cell line. The class given is functional, cell-based.
The subject of assay [2] is HT-29. As to the kind of experiment: Inhibitory activity of compound against HT-29 human colon adenocarcinoma cell line; […]. The class given is functional, cell-based.
A further assay has as its system MCF7. As to the kind of experiment: Inhibitory activity of compound against human MCF-7 breast adenocarcinoma cell line. The class given is functional, cell-based.
For assay [3], the system named is L1210. As to the kind of experiment: Inhibitory activity of compound against L1210 leukemia cells in tissue culture at 100 uM. In kind it is functional. Particulars: Mus musculus. Summed up: as §1
In assay [4] the test system is HT-29. As to the kind of experiment: Inhibitory activity of compound against HT-29 human colon adenocarcinoma cell line. In kind it is functional, cell-based.

For the compound `COc1c(C)cc(C(N)=O)c(O)c1C/C=C(\C)CCC(=O)O`, the 50% inhibitory concentration (IC50) with L1210 [1] is over 100 µM.

`COc1ccc(C(C)=O)c(O)c1C/C=C(\C)CCC(=O)O`: the half-inhibitory concentration (IC50) in the assay with A549 was over 32.5 µM; in the assay with A121, over 32.5 µM; with HT-29 [2], “Not Active”; in the assay on L1210 [1], over 100 µM; with MCF7, over 32.5 µM.

For the compound `COc1ccc(C(N)=O)c(O)c1C/C=C(\C)CCC(=O)O`, the IC50 result was “Not Active” in the assay with HT-29 [2] and over 100 µM in the assay with L1210 [1].

For `COC(=O)c1cc(C)c(OC)c(C/C=C(\C)CCC(=O)O)c1O`, the IC50 in the assay with L1210 [1] is over 100 µM.

On to `COC(=O)c1ccc(OC)c(C/C=C(\C)CCC(=O)O)c1O`, for which the IC50 result in the assay with HT-29 [2] was “Not Active”; in the assay with L1210 [1] it was over 100 µM.

As for `COc1c(C)cc(C(C)=O)c(O)c1C/C=C(\C)CCC(=O)O`, the half-inhibitory concentration (IC50) with L1210 [1] was over 100 µM.

In the assay with L1210 [3], `COc1c(Cl)cc(C(C)=O)c(O)c1C/C=C(\C)CCC(=O)O` showed an inhibition at 100 µM of 21%.

In turn, `COc1c(Cl)cc(C(N)=O)c(O)c1C/C=C(\C)CCC(=O)O` yielded an IC50 in the assay with L1210 [1] of over 100 µM.

With `COC(=O)c1cc(Cl)c(OC)c(C/C=C(\C)CCC(=O)O)c1O`, the IC50 with L1210 [1] was determined as 61 µM.

With `COc1c(C)c2c(c(O)c1C/C=C(\C)CCC(=O)O)C(=O)OC2` [MYCOPHENOLIC ACID], the 50% inhibitory concentration (IC50) in the assay on HT-29 [4] is 0.4 µM; in the assay with L1210 [1], under 0.2 µM.
